Columns and labels:
Format in all cases: functional
MCF7 = experiment: Growth inhibition of human MCF7 cells at 100 nM after 96 hrs by MTT assay; parameters: scale not given: the % may be the effect or the level left
A498 = experiment: Growth inhibition of human A498 cells at 1 uM after 96 hrs by MTT assay; parameters: scale not given: the % may be the effect or the level left
SK-OV-3 = experiment: Growth inhibition of human SKOV3 cells at 1 uM after 96 hrs by MTT assay; parameters: scale not given: the % may be the effect or the level left
[1] = Growth inhibition of human RPMI8266 cells at 100 nM after 96 hrs by MTT assay; parameters: scale not given: the % may be the effect or the level left
LOX IMVI [2] = experiment: Growth inhibition of human LOXIMVI cells at 1 uM after 96 hrs by MTT assay; parameters: scale not given: the % may be the effect or the level left
DU-145 = experiment: Growth inhibition of human DU145 cells after 96 hrs by MTT assay; details: DU-145, 96 h
NCI-H322M [3] = experiment: Growth inhibition of human NCI-H322M cells at 1 uM after 96 hrs by MTT assay; parameters: scale not given: the % may be the effect or the level left
HOP-92 = experiment: Growth inhibition of human HOP92 cells at 1 nM after 96 hrs by MTT assay; parameters: scale not given: the % may be the effect or the level left
M14 = experiment: Growth inhibition of human M14 cells after 96 hrs by MTT assay; details: M14, 96 h
Method in brief: (§1)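 Run in the NCI 60 human tumour cell line panel as a five-dose assay. GI50 and LC50 were reported for each cell line.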

UACC-62 [4] = experiment: Growth inhibition of human UACC62 cells after 96 hrs by MTT assay; details: UACC-62, 96 h
Method in brief: (§2)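 Tested in the NCI 60-cell-line panel in five-dose format; GI50 and LC50 values reported for each cell line.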

KM12 [5] = experiment: Growth inhibition of human KM12 cells at 100 nM after 96 hrs by MTT assay; parameters: scale not given: the % may be the effect or the level left
KM12 [6] = experiment: Growth inhibition of human KM12 cells at 10 nM after 96 hrs by MTT assay; parameters: scale not given: the % may be the effect or the level left
SK-MEL-2 [7] = experiment: Growth inhibition of human SK-MEL-2 cells at 10 nM after 96 hrs by MTT assay; parameters: scale not given: the % may be the effect or the level left
T47D = experiment: Growth inhibition of human T47D cells at 10 nM after 96 hrs by MTT assay; parameters: scale not given: the % may be the effect or the level left
NCI-H460 [8] = experiment: Growth inhibition of human NCI-H460 cells after 96 hrs by MTT assay; details: NCI-H460, 96 h; method in brief: as §1
Malme-3M [9] = experiment: Growth inhibition of human MALME-3M cells at 1 uM after 96 hrs by MTT assay; parameters: scale not given: the % may be the effect or the level left
NCI/ADR-RES = experiment: Growth inhibition of human NCI/ADR-RES cells at 1 uM after 96 hrs by MTT assay; parameters: scale not given: the % may be the effect or the level left
SK-MEL-2 [10] = experiment: Growth inhibition of human SK-MEL-2 cells after 96 hrs by MTT assay; details: SK-MEL-2, 96 h; method in brief: as §2
K562 = experiment: Growth inhibition of human K562 cells at 10 uM after 96 hrs by MTT assay; parameters: scale not given: the % may be the effect or the level left
UACC-62 [11] = experiment: Growth inhibition of human UACC62 cells at 100 nM after 96 hrs by MTT assay; parameters: scale not given: the % may be the effect or the level left
TK-10 = experiment: Growth inhibition of human TK10 cells at 10 nM after 96 hrs by MTT assay; parameters: scale not given: the % may be the effect or the level left
NCI-H23 = experiment: Growth inhibition of human NCI-H23 cells after 96 hrs by MTT assay; details: NCI-H23, 96 h; method in brief: as §1
RXF 393 = experiment: Growth inhibition of human RXF393 cells at 1 uM after 96 hrs by MTT assay; parameters: scale not given: the % may be the effect or the level left
ACHN [12] = experiment: Growth inhibition of human ACHN cells at 100 nM after 96 hrs by MTT assay; parameters: scale not given: the % may be the effect or the level left
UACC-257 [13] = experiment: Growth inhibition of human UACC257 cells at 100 nM after 96 hrs by MTT assay; parameters: scale not given: the % may be the effect or the level left
PC-3 = experiment: Growth inhibition of human PC3 cells at 10 nM after 96 hrs by MTT assay; parameters: scale not given: the % may be the effect or the level left
SF-295 = experiment: Growth inhibition of human SF295 cells after 96 hrs by MTT assay; details: SF-295, 96 h; method in brief: as §2
Malme-3M [14] = experiment: Growth inhibition of human MALME-3M cells at 10 uM after 96 hrs by MTT assay; parameters: scale not given: the % may be the effect or the level left
SK-MEL-2 [15] = experiment: Growth inhibition of human SK-MEL-2 cells at 100 nM after 96 hrs by MTT assay; parameters: scale not given: the % may be the effect or the level left
NCI-H460 [16] = experiment: Growth inhibition of human NCI-H460 cells at 1 nM after 96 hrs by MTT assay; parameters: scale not given: the % may be the effect or the level left
ACHN [17] = experiment: Growth inhibition of human ACHN cells at 10 uM after 96 hrs by MTT assay; parameters: scale not given: the % may be the effect or the level left
LOX IMVI [18] = experiment: Growth inhibition of human LOXIMVI cells at 100 nM after 96 hrs by MTT assay; parameters: scale not given: the % may be the effect or the level left
MOLT-4 = experiment: Growth inhibition of human MOLT4 cells after 96 hrs by MTT assay; details: MOLT-4, 96 h; method in brief: as §1
SR = experiment: Growth inhibition of human SR cells at 1 nM after 96 hrs by MTT assay; parameters: scale not given: the % may be the effect or the level left
UACC-257 [19] = experiment: Growth inhibition of human UACC257 cells at 10 uM after 96 hrs by MTT assay; parameters: scale not given: the % may be the effect or the level left
HOP-62 = experiment: Growth inhibition of human HOP62 cells at 100 nM after 96 hrs by MTT assay; parameters: scale not given: the % may be the effect or the level left
NCI-H322M [20] = experiment: Growth inhibition of human NCI-H322M cells at 1 nM after 96 hrs by MTT assay; parameters: scale not given: the % may be the effect or the level left
SF-268 = experiment: Growth inhibition of human SF268 cells at 1 uM after 96 hrs by MTT assay; parameters: scale not given: the % may be the effect or the level left
OVCAR-3 = experiment: Growth inhibition of human OVCAR-3 cells at 100 nM after 96 hrs by MTT assay; parameters: scale not given: the % may be the effect or the level left
[21] = read-out: LC50 (the source's name)
[22] = read-out: Log10GI50 (converted)
[23] = read-out: Log10LC50 (converted)

C=C(C)[C@H]1CC=C(C)C2=CO[C@@H](c3ccccc3F)[C@@H]21
Activity (MCF7): 83% | Activity (A498): -16% | Activity (SK-OV-3): 59% | Activity [1]: 23% | Activity (LOX IMVI [2]): 33% | GI50 (DU-145; read-out: GI50): 5.53 µM | CC50 (DU-145; [21]): 94.5 µM | GI50 (DU-145; [22]): 5.5 µM | CC50 (DU-145; [23]): 95.5 µM | TGI (DU-145; read-out: Log10TGI (converted)): 26.3 µM | TGI (DU-145; read-out: TGI): 26.1 µM | Activity (NCI-H322M [3]): 49% | Activity (HOP-92): 88% | GI50 (M14; read-out: GI50): 6.51 µM | CC50 (M14; [21]): 45.6 µM | GI50 (M14; [22]): 6.46 µM | CC50 (M14; [23]): 45.7 µM | TGI (M14; read-out: Log10TGI (converted)): 20 µM | TGI (M14; read-out: TGI): 20.2 µM | GI50 (UACC-62 [4]; read-out: GI50): 3.31 µM | CC50 (UACC-62 [4]; [21]): 51.5 µM | GI50 (UACC-62 [4]; [22]): 3.31 µM | CC50 (UACC-62 [4]; [23]): 51.3 µM | TGI (UACC-62 [4]; read-out: Log10TGI (converted)): 18.2 µM | TGI (UACC-62 [4]; read-out: TGI): 18.3 µM | Activity (KM12 [5]): 90% | Activity (KM12 [6]): 93% | Activity (SK-MEL-2 [7]): 82% | Activity (T47D): 89% | GI50 (NCI-H460 [8]; read-out: GI50): 4.24 µM | CC50 (NCI-H460 [8]; [21]): 43.4 µM | GI50 (NCI-H460 [8]; [22]): 4.27 µM | CC50 (NCI-H460 [8]; [23]): 43.7 µM | TGI (NCI-H460 [8]; read-out: Log10TGI (converted)): 17.4 µM | TGI (NCI-H460 [8]; read-out: TGI): 17.5 µM | Activity (Malme-3M [9]): 19% | Activity (NCI/ADR-RES): 26% | GI50 (SK-MEL-2 [10]; read-out: GI50): 3.74 µM | CC50 (SK-MEL-2 [10]; [21]): 55.2 µM | GI50 (SK-MEL-2 [10]; [22]): 3.72 µM | CC50 (SK-MEL-2 [10]; [23]): 55 µM | TGI (SK-MEL-2 [10]; read-out: Log10TGI (converted)): 19.1 µM | TGI (SK-MEL-2 [10]; read-out: TGI): 19.2 µM | Activity (K562): 67.84% | Activity (UACC-62 [11]): 73% | Activity (TK-10): 84% | GI50 (NCI-H23; read-out: GI50): 4.88 µM | CC50 (NCI-H23; [21]): 51.4 µM | GI50 (NCI-H23; [22]): 4.9 µM | CC50 (NCI-H23; [23]): 51.3 µM | TGI (NCI-H23; read-out: Log10TGI (converted)): 19.5 µM | TGI (NCI-H23; read-out: TGI): 19.4 µM | Activity (RXF 393): 44% | Activity (ACHN [12]): 97% | Activity (UACC-257 [13]): 81% | Activity (PC-3): 89% | GI50 (SF-295; read-out: GI50): 4.49 µM | CC50 (SF-295; [21]): 45.7 µM | GI50 (SF-295; [22]): 4.47 µM | CC50 (SF-295; [23]): 45.7 µM | TGI (SF-295; read-out: Log10TGI (converted)): 17.4 µM | TGI (SF-295; read-out: TGI): 17.6 µM | Activity (Malme-3M [14]): 101.14% | Activity (SK-MEL-2 [15]): 76% | Activity (NCI-H460 [16]): 97% | Activity (ACHN [17]): 93.56% | Activity (LOX IMVI [18]): 79% | GI50 (MOLT-4; read-out: GI50): 2.12 µM | CC50 (MOLT-4; [21]): 56.2 µM | GI50 (MOLT-4; [22]): 2.14 µM | CC50 (MOLT-4; [23]): 56.2 µM | TGI (MOLT-4; read-out: Log10TGI (converted)): 7.08 µM | TGI (MOLT-4; read-out: TGI): 7.03 µM | Activity (SR): 83% | Activity (UACC-257 [19]): 76.82% | Activity (HOP-62): 98% | Activity (NCI-H322M [20]): 95% | Activity (SF-268): 43% | Activity (OVCAR-3): 90%

— ChEMBL document CHEMBL1153726, “Synthesis and anticancer activity of sclerophytin-inspired hydroisobenzofurans” (Bioorg Med Chem Lett, 2009)
